Results taken from ChEMBL document CHEMBL1687778, “Genetic determinants involved in the susceptibility of Pseudomonas aeruginosa to beta-lactam antibiotics” (2010).
Values after ≈ are worked out from the molar mass of the structure shown.

How the values were obtained:
Pseudomonas aeruginosa [1] = assay: Antimicrobial activity against Pseudomonas aeruginosa PA14 PA0667 harboring mutation in putative metallopeptidase by Etest method; assay type: functional
Method in brief: (§1)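 Overnight LB cultures (37°C) diluted in sterile 0.85% NaCl to about 1 × 10^7 CFU/ml. 100 µl spread on Mueller-Hinton agar, one Etest strip per plate, 18 h at 37°C. Ceftazidime, imipenem and meropenem tested. Wild-type PA14 plate included in each set. Each mutant verified in triplicate.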

Pseudomonas aeruginosa [2] = assay: Antimicrobial activity against wild type Pseudomonas aeruginosa PA14 by Etest method; assay type: functional
Method in brief: (§2)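 Etest MIC. Overnight LB cultures at 37°C were diluted in sterile 0.85% NaCl to about 1 × 10^7 CFU/ml. 100 µl was spread on Mueller-Hinton agar, one strip was placed per plate, and plates were incubated at 37°C for 18 h. Equal cell numbers were seeded per plate, and results were verified in triplicate. PA14 wild type was included in each set as a susceptibility control.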

Pseudomonas aeruginosa [3] = assay: Antimicrobial activity against Pseudomonas aeruginosa PA14 PA0807 harboring ampDh3 mutant gene by Etest method; assay type: functional; method in brief: as §1
Pseudomonas aeruginosa [4] = assay: Antimicrobial activity against Pseudomonas aeruginosa PA14 PA0908 harboring mutation in hypothetical protein by Etest method; assay type: functional; method in brief: as §1
Pseudomonas aeruginosa [5] = assay: Antimicrobial activity against Pseudomonas aeruginosa PA14 PA14_15600 harboring mutation in conserved hypothetical protein by Etest method; assay type: functional; method in brief: as §1
Pseudomonas aeruginosa [6] = assay: Antimicrobial activity against Pseudomonas aeruginosa PA14 PA2023 harboring galU mutant gene by Etest method; assay type: functional; method in brief: as §1
Pseudomonas aeruginosa [7] = assay: Antimicrobial activity against Pseudomonas aeruginosa PA14 PA2797 harboring mutation in putative anti-anti-sigma factor by Etest method; assay type: functional; method in brief: as §1
Pseudomonas aeruginosa [8] = assay: Antimicrobial activity against Pseudomonas aeruginosa PA14 PA3259 harboring mutation in conserved hypothetical protein by Etest method; assay type: functional; method in brief: as §2
Pseudomonas aeruginosa [9] = assay: Antimicrobial activity against Pseudomonas aeruginosa PA14 PA3589 harboring mutation in acetyl-coenzyme A (CoA) acetyltransferase (thiolase) by Etest method; assay type: functional; method in brief: as §2
Pseudomonas aeruginosa [10] = assay: Antimicrobial activity against Pseudomonas aeruginosa PA14 PA3721 harboring nalC mutant gene by Etest method; assay type: functional; method in brief: as §2
Pseudomonas aeruginosa [11] = assay: Antimicrobial activity against Pseudomonas aeruginosa PA14 PA4109 harboring ampR mutant gene by Etest method; assay type: functional; method in brief: as §2
Pseudomonas aeruginosa [12] = assay: Antimicrobial activity against Pseudomonas aeruginosa PA14 PA4402 harboring argJ mutant gene by Etest method; assay type: functional; method in brief: as §2
Pseudomonas aeruginosa [13] = assay: Antimicrobial activity against Pseudomonas aeruginosa PA14 PA4459 harboring mutation in Conserved hypothetical protein by Etest method; assay type: functional; method in brief: as §2
Pseudomonas aeruginosa [14] = assay: Antimicrobial activity against Pseudomonas aeruginosa PA14 PA5000 harboring wapR mutant gene by Etest method; assay type: functional; method in brief: as §2
Pseudomonas aeruginosa [15] = assay: Antimicrobial activity against Pseudomonas aeruginosa PA14 PA5002 harboring mutation in hypothetical protein by Etest method; assay type: functional; method in brief: as §2
Pseudomonas aeruginosa [16] = assay: Antimicrobial activity against Pseudomonas aeruginosa PA14 PA5005 harboring mutation in putative carbamoyltransferase by Etest method; assay type: functional; method in brief: as §2
Pseudomonas aeruginosa [17] = assay: Antimicrobial activity against Pseudomonas aeruginosa PA14 PA0401 harboring mutation in Noncatalytic dihydroorotase-like protein by Etest method; assay type: functional; method in brief: as §1
Pseudomonas aeruginosa [18] = assay: Antimicrobial activity against Pseudomonas aeruginosa PA14 PA0427 harboring oprM mutant gene by Etest method; assay type: functional; method in brief: as §1
Pseudomonas aeruginosa [19] = assay: Antimicrobial activity against Pseudomonas aeruginosa PA14 PA0764 harboring mucB mutant gene by Etest method; assay type: functional; method in brief: as §1
Pseudomonas aeruginosa [20] = assay: Antimicrobial activity against Pseudomonas aeruginosa PA14 PA0766 harboring mucD mutant gene by Etest method; assay type: functional; method in brief: as §1
Pseudomonas aeruginosa [21] = assay: Antimicrobial activity against Pseudomonas aeruginosa PA14 PA0770 harboring rnc mutant gene by Etest method; assay type: functional; method in brief: as §1
Pseudomonas aeruginosa [22] = assay: Antimicrobial activity against Pseudomonas aeruginosa PA14 PA1011 harboring mutation in putative lipoprotein by Etest method; assay type: functional; method in brief: as §1
Pseudomonas aeruginosa [23] = assay: Antimicrobial activity against Pseudomonas aeruginosa PA14 PA2963 harboring mutation in putative aminodeoxychorismate lyase by Etest method; assay type: functional; method in brief: as §1
Pseudomonas aeruginosa [24] = assay: Antimicrobial activity against Pseudomonas aeruginosa PA14 PA2970 harboring rpmF mutant gene by Etest method; assay type: functional; method in brief: as §1
Pseudomonas aeruginosa [25] = assay: Antimicrobial activity against Pseudomonas aeruginosa PA14 PA3050 harboring pyrD mutant gene by Etest method; assay type: functional; method in brief: as §1
Pseudomonas aeruginosa [26] = assay: Antimicrobial activity against Pseudomonas aeruginosa PA14 PA3262 harboring fklB mutant gene by Etest method; assay type: functional; method in brief: as §2
Pseudomonas aeruginosa [27] = assay: Antimicrobial activity against Pseudomonas aeruginosa PA14 PA3649 harboring mutation in putative membrane-associated zinc metalloprotease by Etest method; assay type: functional; method in brief: as §2
Pseudomonas aeruginosa [28] = assay: Antimicrobial activity against Pseudomonas aeruginosa PA14 PA3800 harboring mutation in conserved hypothetical protein by Etest method; assay type: functional; method in brief: as §2
Pseudomonas aeruginosa [29] = assay: Antimicrobial activity against Pseudomonas aeruginosa PA14 PA4005 harboring mutation in conserved hypothetical protein by Etest method; assay type: functional; method in brief: as §2
Pseudomonas aeruginosa [30] = assay: Antimicrobial activity against Pseudomonas aeruginosa PA14 PA4269 harboring rpoC mutant gene by Etest method; assay type: functional; method in brief: as §2
Pseudomonas aeruginosa [31] = assay: Antimicrobial activity against Pseudomonas aeruginosa PA14 PA4745 harboring nusA mutant gene by Etest method; assay type: functional; method in brief: as §2
Pseudomonas aeruginosa [32] = assay: Antimicrobial activity against Pseudomonas aeruginosa PA14 PA5288 harboring glnK mutant gene by Etest method; assay type: functional; method in brief: as §2
[33] = test system: Pseudomonas aeruginosa PAO1; assay: Activity of wild type Pseudomonas aeruginosa PAO1 Beta-lactamase assessed as nitrocefin hydrolysis per mg of protein by spectrophotometry
Method in brief: (§3)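 Cells grown to OD600 1.0, pelleted and resuspended in 0.1 M KH2PO4-Na2HPO4 pH 7.0. Crude extract made by two freeze-thaw cycles plus sonication on ice. β-Lactamase read as absorbance change at 485 nm with 50 µM nitrocefin in the same pH 7.0 phosphate buffer. Extract protein measured by BCA against a bovine serum albumin standard.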

[34] = test system: Pseudomonas aeruginosa PA14; assay: Activity of Beta-lactamase in Pseudomonas aeruginosa PA14 PA3047 harboring dacB mutant gene assessed as nitrocefin hydrolysis per mg of protein by spectrophotometry; method in brief: as §3
[35] = test system: Pseudomonas aeruginosa PAO1; assay: Activity of Beta-lactamase in Pseudomonas aeruginosa PAO1 PA3047 harboring dacB mutant gene assessed as nitrocefin hydrolysis per mg of protein by spectrophotometry; method in brief: as §3
[36] = test system: Pseudomonas aeruginosa PA14; assay: Activity of Beta-lactamase in Pseudomonas aeruginosa PA14 PA4109 harboring ampR mutant gene assessed as nitrocefin hydrolysis per mg of protein by spectrophotometry; method in brief: as §3
[37] = test system: Pseudomonas aeruginosa PAO1; assay: Activity of Beta-lactamase in Pseudomonas aeruginosa PAO1 PA4109 harboring ampR mutant gene assessed as nitrocefin hydrolysis per mg of protein by spectrophotometry; method in brief: as §3
[38] = test system: Pseudomonas aeruginosa PA14; assay: Activity of Beta-lactamase in Pseudomonas aeruginosa PA14 PA4522 harboring ampD mutant gene assessed as nitrocefin hydrolysis per mg of protein by spectrophotometry; method in brief: as §3
[39] = test system: Pseudomonas aeruginosa PAO1; assay: Activity of Beta-lactamase in Pseudomonas aeruginosa PAO1 PA4522 harboring ampD mutant gene assessed as nitrocefin hydrolysis per mg of protein by spectrophotometry; method in brief: as §3

SMILES: CC(C)(O/N=C(\C(=O)N[C@@H]1C(=O)N2C(C(=O)[O-])=C(C[n+]3ccccc3)CS[C@H]12)c1csc(N)n1)C(=O)O [CEFTAZIDIME]
- MIC (Pseudomonas aeruginosa [1]): 2 µg/mL (≈ 3.66 µM)
- MIC (Pseudomonas aeruginosa [2]): 0.75 µg/mL (≈ 1.37 µM)
- MIC (Pseudomonas aeruginosa [3]): 0.75 µg/mL (≈ 1.37 µM)
- MIC (Pseudomonas aeruginosa [4]): 2 µg/mL (≈ 3.66 µM)
- MIC (Pseudomonas aeruginosa [5]): 1.5 µg/mL (≈ 2.74 µM)
- MIC (Pseudomonas aeruginosa [6]): 3 µg/mL (≈ 5.49 µM)
- MIC (Pseudomonas aeruginosa [7]): 3 µg/mL (≈ 5.49 µM)
- MIC (Pseudomonas aeruginosa [8]): 1.5 µg/mL (≈ 2.74 µM)
- MIC (Pseudomonas aeruginosa [9]): 2 µg/mL (≈ 3.66 µM)
- MIC (Pseudomonas aeruginosa [10]): 1.5 µg/mL (≈ 2.74 µM)
- MIC (Pseudomonas aeruginosa [11]): 4 µg/mL (≈ 7.32 µM)
- MIC (Pseudomonas aeruginosa [12]): 3 µg/mL (≈ 5.49 µM)
- MIC (Pseudomonas aeruginosa [13]): 1.5 µg/mL (≈ 2.74 µM)
- MIC (Pseudomonas aeruginosa [14]): 4 µg/mL (≈ 7.32 µM)
- MIC (Pseudomonas aeruginosa [15]): 1.5 µg/mL (≈ 2.74 µM)
- MIC (Pseudomonas aeruginosa [16]): 3 µg/mL (≈ 5.49 µM)
- MIC (Pseudomonas aeruginosa [17]): 0.38 µg/mL (≈ 0.695 µM)
- MIC (Pseudomonas aeruginosa [18]): 0.38 µg/mL (≈ 0.695 µM)
- MIC (Pseudomonas aeruginosa [19]): 0.75 µg/mL (≈ 1.37 µM)
- MIC (Pseudomonas aeruginosa [20]): 0.38 µg/mL (≈ 0.695 µM)
- MIC (Pseudomonas aeruginosa [21]): 0.5 µg/mL (≈ 0.915 µM)
- MIC (Pseudomonas aeruginosa [22]): 0.5 µg/mL (≈ 0.915 µM)
- MIC (Pseudomonas aeruginosa [23]): 0.75 µg/mL (≈ 1.37 µM)
- MIC (Pseudomonas aeruginosa [24]): 0.5 µg/mL (≈ 0.915 µM)
- MIC (Pseudomonas aeruginosa [25]): 0.5 µg/mL (≈ 0.915 µM)
- MIC (Pseudomonas aeruginosa [26]): 0.75 µg/mL (≈ 1.37 µM)
- MIC (Pseudomonas aeruginosa [27]): 0.5 µg/mL (≈ 0.915 µM)
- MIC (Pseudomonas aeruginosa [28]): 0.25 µg/mL (≈ 0.457 µM)
- MIC (Pseudomonas aeruginosa [29]): 0.75 µg/mL (≈ 1.37 µM)
- MIC (Pseudomonas aeruginosa [30]): 0.5 µg/mL (≈ 0.915 µM)
- MIC (Pseudomonas aeruginosa [31]): 0.75 µg/mL (≈ 1.37 µM)
- MIC (Pseudomonas aeruginosa [32]): 0.5 µg/mL (≈ 0.915 µM)
- Activity [33]: 6.9 nmol/min
- Activity [34]: 110 nmol/min
- Activity [35]: 274 nmol/min
- Activity [36]: 257 nmol/min
- Activity [37]: 111 nmol/min
- Activity [38]: 31 nmol/min
- Activity [39]: 74 nmol/min
